≈ marks a conversion by molar mass, not a printed value. Calls of active or inactive are those of the source. The calls are words filed in the database; no cut-off is given here.
Legend:
[1] = test system: Caenorhabditis elegans; experiment: Toxicity in Caenorhabditis elegans AU37 at 6.25 to 100 ug/ml after 2 days; format: organism-based; conditions: in vivo, 48 h
Outline: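 Nematodes placed in medium containing a range of compound concentrations, held at 25 ℃ for 2 d, checked daily and photographed on day 2.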

[2] = test system: Candida albicans; experiment: Fungicidal activity against Candida albicans SC5314 assessed as reduction in colony forming units at 0.8 ug/ml after 48 hrs by time-kill assay; format: functional, organism-based
Outline: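 Time-kill: overnight cells PBS-washed, resuspended in RPMI 1640 at 1×10^6 cells/mL with compound, shaken at 200 rpm at 30 ℃. At set time points, dilutions plated on YPD agar and colonies counted after 48 h at 30 ℃. Three independent runs.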

[3] = test system: Candida albicans; experiment: Antibiofilm activity against Candida albicans SC5314 cultured in Lee media assessed inhibition of yeast-to-hypha morphological transition after 3 hrs; format: functional, organism-based
Outline: (§1)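 Hyphal induction in Lee's (pH 6.8), Spider, SLAD or RPMI 1640 medium with compound; morphology assessed by microscopy.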

[4] = test system: Cryptococcus neoformans; experiment: Antifungal activity against Cryptococcus neoformans 32609 after 24 hrs by spectrophotometric analysis; format: functional; conditions: Cryptococcus neoformans, 32609, 24 h
Outline: (§2)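 Broth microdilution in RPMI 1640, inoculum 5×10^3 CFU/mL, compounds from 6.4 mg/mL DMSO stocks, 35 ℃ for 24 h. Growth read as OD600; MIC80 taken as lowest concentration giving 80% growth inhibition. Triplicate.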

[5] = test system: Nannizzia gypsea; experiment: Antifungal activity against Microsporum gypseum Cmccfmza after 24 hrs by spectrophotometric analysis; format: functional; outline: as §2
[6] = test system: Candida albicans; experiment: Antibiofilm activity against Candida albicans SC5314 assessed down regulation of CYR1 gene at 0.4 ug/ml after 1 hr by qRT-PCR analysis; format: functional, organism-based
Outline: (§3)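 Biofilm grown in dishes with 0.4 µg/mL compound or DMSO control for 1 h; total RNA isolated and transcripts quantified by real-time RT-PCR. Normalized to 18S rRNA, expressed as fold change vs untreated SC5314. Mean ± SD of three independent experiments.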

[7] = test system: Nakaseomyces glabratus; experiment: Antifungal activity against Candida glabrata 537 after 24 hrs by spectrophotometric analysis; format: functional; conditions: Nakaseomyces glabratus, 537, 24 h; outline: as §2
[8] = test system: Candida albicans; experiment: Antifungal activity against Candida albicans SC5314 after 48 hrs by spectrophotometric analysis; format: functional; conditions: SC5314, 48 h
[9] = test system: Candida albicans; experiment: Antibiofilm activity against Candida albicans SC5314 cultured in RPMI 1640 media assessed inhibition of yeast-to-hypha morphological transition after 3 hrs; format: functional, organism-based; outline: as §1
[10] = test system: Candida albicans; experiment: Antibiofilm activity against Candida albicans SC5314 assessed down regulation of EAP1 gene at 0.4 ug/ml after 1 hr by qRT-PCR analysis; format: functional, organism-based; outline: as §3
[11] = test system: Candida albicans; experiment: Antibiofilm activity against Candida albicans SC5314 assessed down regulation of HGC1 gene at 0.4 ug/ml after 1 hr by qRT-PCR analysis; format: functional, organism-based; outline: as §3
[12] = test system: Candida albicans; experiment: Antifungal activity against fluconazole-resistant Candida albicans clinical isolate 103 after 24 hrs by spectrophotometric analysis; format: functional; conditions: isolate 103, 24 h
Outline: (§4)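 Broth microdilution (MIC80) against fluconazole-resistant clinical C. albicans isolates from a Shanghai hospital. Strains were grown in YPD at 30 ℃. Compounds came from 6.4 mg/mL DMSO stocks and were tested over a concentration series on 5×10^3 CFU/mL inoculum in RPMI 1640 at 35 ℃ for 24 h. OD600 was read; MIC80 is the lowest concentration giving 80% growth inhibition. Done in triplicate.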

[13] = test system: Candida albicans; experiment: Antibiofilm activity against Candida albicans SC5314 cultured in SLAD media assessed inhibition of yeast-to-hypha morphological transition after 3 hrs; format: functional, organism-based; outline: as §1
[14] = test system: Candida albicans; experiment: Antibiofilm activity against Candida albicans SC5314 assessed down regulation of ECE1 gene at 0.4 ug/ml after 1 hr by qRT-PCR analysis; format: functional, organism-based; outline: as §3
[15] = test system: CAPAN-1; experiment: Cytotoxicity against human Capan1 cells assessed as cell growth inhibition after 48 hrs by CCK8 assay; format: cell-based; conditions: CAPAN-1, 48 h
[16] = test system: Staphylococcus aureus; experiment: Antibacterial activity against Staphylococcus aureus Mu50 after 24 hrs; format: functional; conditions: Mu50, 24 h
[17] = test system: Candida albicans; experiment: Antifungal activity against fluconazole-resistant Candida albicans clinical isolate 032 after 24 hrs by spectrophotometric analysis; format: functional; conditions: isolate 032, 24 h; outline: as §4
[18] = test system: Candida albicans; experiment: Antibiofilm activity against Candida albicans SC5314 assessed down regulation of RAS1 gene at 0.4 ug/ml after 1 hr by qRT-PCR analysis; format: functional, organism-based; outline: as §3
[19] = test system: Candida albicans; experiment: Antifungal activity against Candida albicans infected in Sprague-Dawley rat vaginal infection model assessed as reduction in vaginal fungal burden at 1 mg/kg, administered intravaginally on day 1 to day 3 post fungal inoculation measured on day 4; format: functional, organism-based
Outline: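 Ovariectomized rats inoculated intravaginally with 0.1 mL of 1×10^7 CFU/mL C. albicans on days 10, 11 and 12 after surgery. Compound in saline with 1% DMSO (2, 4, 8 mg/mL) given intravaginally on days 1–3 post-inoculation. On day 4, 100 µL vaginal fluid plated on chloramphenicol SDA agar for CFU counts.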

[20] = test system: Candida albicans; experiment: Antibiofilm activity against Candida albicans SC5314 assessed down regulation of EFG1 gene at 0.4 ug/ml after 1 hr by qRT-PCR analysis; format: functional, organism-based; outline: as §3
[21] = test system: Candida albicans; experiment: Antibiofilm activity against Candida albicans SC5314 assessed inhibition of yeast-to-hypha morphological transition at 0.5 ug/ml after 3 hrs; format: functional, organism-based
Outline: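 Yeast-to-hypha transition in YPD with 10% (v/v) FBS across compound concentrations; cell morphology photographed after 3 h at 37°C.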

[22] = test system: Candida albicans; experiment: Antibiofilm activity against Candida albicans SC5314 assessed down regulation of ALS3 gene at 0.4 ug/ml after 1 hr by qRT-PCR analysis; format: functional, organism-based; outline: as §3
[23] = test system: Candida albicans; experiment: Antifungal activity against fluconazole-resistant Candida albicans isolate J38 clinical isolate after 24 hrs by spectrophotometric analysis; format: functional; conditions: isolate J38, 24 h; outline: as §4
[24] = test system: Candida albicans; experiment: Antibiofilm activity against Candida albicans SC5314 cultured in Spider media assessed inhibition of yeast-to-hypha morphological transition after 3 hrs; format: functional, organism-based; outline: as §1
[25] = test system: Candida albicans; experiment: Antibiofilm activity against Candida albicans SC5314 assessed inhibition of yeast-to-hypha morphological transition at 0.25 ug/ml after 3 hrs; format: functional, organism-based
Outline: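 Cells were induced to form hyphae in YPD with 10% (vol/vol) fetal bovine serum at 37°C for 3 h with compound. Cell morphology was then photographed. Strains were routinely grown beforehand in YPD at 30°C with shaking.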

[26] = test system: Candida albicans; experiment: Antibiofilm activity against Candida albicans SC5314 assessed down regulation of UME6 gene at 0.4 ug/ml after 1 hr by qRT-PCR analysis; format: functional, organism-based; outline: as §3
[27] = test system: Candida albicans; experiment: Antibiofilm activity against Candida albicans SC5314 assessed down regulation of CPH1 gene at 0.4 ug/ml after 1 hr by qRT-PCR analysis; format: functional, organism-based; outline: as §3
[28] = test system: Staphylococcus aureus; experiment: Antibacterial activity against Staphylococcus aureus NRS271 after 24 hrs; format: functional; conditions: NRS271, 24 h
[29] = test system: Candida albicans; experiment: Antibiofilm activity against Candida albicans SC5314 assessed inhibition of cellular surface hydrophobicity at 0.2 to 1.6 ug/ml incubated for 24 hrs; format: functional, organism-based
Outline: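 Biofilms treated with compound for 24 h were detached and resuspended in PBS to OD600 1.0. Suspension was vortexed with octane (4:1 by volume) for 3 min, then left 3 min at room temperature to separate. Aqueous-phase OD600 was compared with a no-octane control as (control − overlay)/control × 100%. Three replicates per group across three independent experiments.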

| SMILES | Activity [1] | Activity [2] | Activity [3] | MIC80 [4] [µg/mL] | MIC80 [5] [µg/mL] | Activity [6] | MIC80 [7] [µg/mL] | MIC80 [8] [µg/mL] | Activity [9] | Activity [10] | Activity [11] | MIC80 [12] [µg/mL] | Activity [13] | Activity [14] | IC50 [15] [µM] | MIC80 [16] [µg/mL] | MIC80 [17] [µg/mL] | Activity [18] | Activity [19] | Activity [20] | also measured |
| --- | --- | --- | --- | --- | --- | --- | --- | --- | --- | --- | --- | --- | --- | --- | --- | --- | --- | --- | --- | --- | --- |
| CCCc1ccnc2c1C(=O)c1sc([N+](=O)[O-])cc1C2=O | Non-Toxic | Active | Dose-dependent effect | 1 (≈ 3.31 µM) | 2 (≈ 6.62 µM) | Active | 2 (≈ 6.62 µM) | 0.5 (≈ 1.65 µM) | Dose-dependent effect | Active | Active | 0.5 (≈ 1.65 µM) | Dose-dependent effect | Active | > 100 | > 128 | 1 (≈ 3.31 µM) | Active | Active | Active | Activity [21]: Active; Activity [22]: Active; MIC80 [23]: 1 µg/mL (≈ 3.31 µM); Activity [24]: Dose-dependent effect; Activity [25]: Active; Activity [26]: Active; Activity [27]: Active; MIC80 [28]: > 128 µg/mL; Activity [29]: Active |
| CCc1ccnc2c1C(=O)c1sc([N+](=O)[O-])cc1C2=O | Non-Toxic | Active | Dose-dependent effect | 1 (≈ 3.47 µM) | 2 (≈ 6.94 µM) | Active | 2 (≈ 6.94 µM) | 0.25 (≈ 0.867 µM) | Dose-dependent effect | Active | Active | 0.25 (≈ 0.867 µM) | Dose-dependent effect | Active | > 100 | > 128 | 0.5 (≈ 1.73 µM) | Active | Active | Active | Activity [21]: Active; Activity [22]: Active; MIC80 [23]: 0.25 µg/mL (≈ 0.867 µM); Activity [24]: Dose-dependent effect; Activity [25]: Active; Activity [26]: Active; Activity [27]: Active; MIC80 [28]: > 128 µg/mL; Activity [29]: Active |

Source: ChEMBL document CHEMBL4138161, “Discovery of simplified sampangine derivatives as novel fungal biofilm inhibitors” (Eur J Med Chem, 2018)
